{"source": "ChEMBL document CHEMBL1137343", "about": "“4-arylazo-3,5-diamino-1H-pyrazole CDK inhibitors: SAR study, crystal structure in complex with CDK2, selectivity, and cellular effects” (J Med Chem, 2006)", "key": {"[1]": {"target": "T1, Cyclin-dependent kinase 2/cyclin E (Homo sapiens, UniProt P24941)", "experiment": "Inhibition of CDK2/Cyclin E", "assay_type": "protein-complex assay", "conditions": "read-out: Ki app", "procedure,_shortened": "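CDK2-cyclin E made in Sf9 insect cells co-infected with baculoviral constructs, purified on NiNTA. Assayed with 1 mg/mL histone H1, 15 µM ATP plus 0.05 µCi [γ-33P]ATP, in 50 mM HEPES, 10 mM MgCl2, 5 mM EGTA, 10 mM 2-glycerolphosphate, 1 mM NaF, 1 mM DTT, pH 7.4. Activity expressed as percentage of maximum; IC50 taken from dose-response curves.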"}, "[2]": {"target": "T1, Cyclin-dependent kinase 2/cyclin E", "experiment": "Inhibition of CDK2/Cyclin E in presence of 15 uM ATP", "assay_type": "protein-complex assay"}, "MCF7 [3]": {"test_system": "MCF7", "experiment": "Increase in p53 expression level in MCF7 cells at 50 uM after 24 hrs", "assay_type": "functional, cell-based", "conditions": "Homo sapiens", "procedure,_shortened": "(§1)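 MCF7 cells were treated 24 h, lysed in Laemmli buffer and run on 10% SDS-PAGE. Proteins were blotted to nitrocellulose; loading checked with Ponceau-S; blocked with 5% milk in PBS-Tween. Specific antibodies applied overnight (pRb phosphosites Ser780, Ser807, Thr821; p53; p21WAF1), then peroxidase secondary at 1:2000 with ECL detection.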"}, "HT-29 [4]": {"test_system": "HT-29", "experiment": "Cell cycle arrest in HT29 cells by accumulation at G0/G1 phase at 50 uM after 6 hrs", "assay_type": "functional, Homo sapiens", "procedure,_shortened": "(§2)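 Subconfluent, asynchronous HT-29 cells were treated 3, 6 or 12 h, then pulsed with 10 µM BrdU for 30 min at 37 °C. Cells were fixed in ice-cold 70% ethanol, DNA denatured in 2 M HCl and neutralised with borate. Staining used FITC anti-BrdU, then propidium iodide (0.1 mg/mL) with RNase A. Analysis by flow cytometry with 488 nm laser.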"}, "[5]": {"target": "Cyclin-dependent kinase 2/cyclin A (Homo sapiens, UniProt P24941)", "experiment": "Inhibition of CDK2/Cyclin A in presence of 100 uM ATP", "assay_type": "protein-complex assay"}, "HT-29 [6]": {"test_system": "HT-29", "experiment": "Inhibition of CEA mRNA synthesis in HT29 cells measured as number of copies per 10^6 cells by RT PCR at 50 uM after 12 hrs", "assay_type": "functional, Homo sapiens", "procedure,_shortened": "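HT-29 cells were treated 3, 6 or 12 h; total RNA extracted with TRI reagent. 3 µg RNA reverse-transcribed with random primers and M-MLV RT at 42 °C for 60 min. CEA transcripts quantified by TaqMan real-time PCR: 50 cycles of 95 °C 15 s and 65 °C 15 s. Absolute copies came from amplicon standards of 30 to 10^6 copies, expressed per 10^6 cells. Samples run in duplicate PCR; values average of four determinations ± SD.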"}, "[7]": {"target": "Ribosomal protein S6 kinase (P70S6K) (Homo sapiens) (UniProt Q9UBS0+P23443)", "experiment": "Activity of P70S6K at 10 uM", "assay_type": "protein-complex assay", "procedure,_shortened": "(§3)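 Radiometric kinase assay at 10 µM inhibitor, run in duplicate. c-Abl, CHK1, GSK3β, p70S6K, PKA and PKBα were run in 8 mM MOPS pH 7.0 with 0.2 mM EDTA. MAPK1 and SAPK2α were run in 25 mM Tris pH 7.5 with 0.02 mM EGTA. CK2 was run in 20 mM HEPES pH 7.6, 0.15 M NaCl, 0.1 mM EDTA, 2 mM DTT and 0.1% Triton X-100. All had 10 mM Mg-acetate, 10 µM ATP, [γ-33P]ATP and a peptide substrate; 40 min; H3PO4 stop; P30 filter; scintillation counting.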"}, "HOS": {"test_system": "HOS", "experiment": "Viability of HOS cells at 100 uM", "assay_type": "functional, Homo sapiens", "procedure,_shortened": "(§4)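 Cells grown in DMEM with 10% FCS and 4 mM glutamine at 37 °C, plated in 96-well format, preincubated 12 h, then exposed 72 h. Live cells measured by Calcein AM (1 h) fluorescence at 485/538 nm; % viable cells given at 100 µM compound.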"}, "[8]": {"target": "T1, Cyclin-dependent kinase 2/cyclin E", "experiment": "Inhibition of CDK2/Cyclin E in presence of 100 uM ATP", "assay_type": "protein-complex assay"}, "[9]": {"target": "Glycogen synthase kinase-3 beta (Homo sapiens) (UniProt P49841)", "sequence (P49841 whole entry, looked up)": "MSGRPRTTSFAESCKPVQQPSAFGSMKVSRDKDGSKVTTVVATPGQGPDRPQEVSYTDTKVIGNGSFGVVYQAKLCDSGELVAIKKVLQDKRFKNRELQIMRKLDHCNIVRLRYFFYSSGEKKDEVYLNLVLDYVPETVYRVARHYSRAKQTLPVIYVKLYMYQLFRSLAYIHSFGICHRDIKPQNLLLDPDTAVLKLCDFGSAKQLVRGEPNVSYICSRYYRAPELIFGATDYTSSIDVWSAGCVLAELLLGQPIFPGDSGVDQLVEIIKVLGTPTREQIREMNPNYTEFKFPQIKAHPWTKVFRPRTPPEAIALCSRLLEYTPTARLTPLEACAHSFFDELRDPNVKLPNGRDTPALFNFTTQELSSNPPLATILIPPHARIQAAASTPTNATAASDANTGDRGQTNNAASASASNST", "experiment": "Activity of GSK3-beta at 10 uM", "procedure,_shortened": "as §3"}, "MCF7 (Homo sapiens)": {"test_system": "MCF7 (Homo sapiens)", "experiment": "Reduction of RNA polymerase 2 CTD phosphorylation in MCF7 cells after 24 hrs"}, "MCF7 [10]": {"test_system": "MCF7", "experiment": "Increase in p53 expression level in MCF7 cells at 100 uM after 24 hrs", "assay_type": "functional, cell-based", "conditions": "Homo sapiens", "procedure,_shortened": "as §1"}, "[11]": {"target": "Cyclin-dependent kinase 4/cyclin D1 (Homo sapiens, UniProt P11802)", "sequence (P11802 whole entry)": "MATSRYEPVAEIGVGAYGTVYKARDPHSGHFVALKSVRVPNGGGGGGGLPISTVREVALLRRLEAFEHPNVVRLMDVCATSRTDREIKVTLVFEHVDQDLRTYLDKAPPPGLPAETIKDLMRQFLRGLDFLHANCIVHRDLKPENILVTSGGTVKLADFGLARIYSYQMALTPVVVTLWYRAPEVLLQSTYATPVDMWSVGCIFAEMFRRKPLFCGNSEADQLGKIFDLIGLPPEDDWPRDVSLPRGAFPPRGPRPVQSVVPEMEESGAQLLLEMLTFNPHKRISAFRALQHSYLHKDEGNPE", "sequence (P24385 whole entry, further chain)": "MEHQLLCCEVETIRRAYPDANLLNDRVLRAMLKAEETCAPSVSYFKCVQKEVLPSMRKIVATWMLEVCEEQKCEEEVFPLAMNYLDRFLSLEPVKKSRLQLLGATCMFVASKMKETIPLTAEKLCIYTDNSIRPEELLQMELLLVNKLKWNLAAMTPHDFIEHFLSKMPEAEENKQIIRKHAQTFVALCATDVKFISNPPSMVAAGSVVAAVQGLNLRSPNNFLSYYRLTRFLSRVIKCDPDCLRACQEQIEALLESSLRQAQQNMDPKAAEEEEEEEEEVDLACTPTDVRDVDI", "experiment": "Inhibition of CDK4/Cyclin D1 in presence of 100 uM ATP", "assay_type": "protein-complex assay"}, "MCF7 [12]": {"test_system": "MCF7", "experiment": "Viability of MCF7 cells at 100 uM", "assay_type": "functional, Homo sapiens", "procedure,_shortened": "as §4"}, "HT-29 [13]": {"test_system": "HT-29", "experiment": "Cell cycle arrest in HT29 cells by accumulation at G0/G1 phase at 50 uM after 12 hrs", "assay_type": "functional, Homo sapiens", "procedure,_shortened": "as §2"}, "HT-29 [14]": {"test_system": "HT-29", "experiment": "Cell cycle arrest in HT29 cells by accumulation at G2/M phase at 50 uM after 3 hrs", "assay_type": "functional, Homo sapiens", "procedure,_shortened": "as §2"}, "HT-29 [15]": {"test_system": "HT-29", "experiment": "Cell cycle arrest in HT29 cells by accumulation at G2/M phase at 50 uM after 6 hrs", "assay_type": "functional, Homo sapiens", "procedure,_shortened": "as §2"}, "[16]": {"target": "RAC-alpha serine/threonine-protein kinase (Homo sapiens) (UniProt P31749)", "sequence (P31749 whole entry)": "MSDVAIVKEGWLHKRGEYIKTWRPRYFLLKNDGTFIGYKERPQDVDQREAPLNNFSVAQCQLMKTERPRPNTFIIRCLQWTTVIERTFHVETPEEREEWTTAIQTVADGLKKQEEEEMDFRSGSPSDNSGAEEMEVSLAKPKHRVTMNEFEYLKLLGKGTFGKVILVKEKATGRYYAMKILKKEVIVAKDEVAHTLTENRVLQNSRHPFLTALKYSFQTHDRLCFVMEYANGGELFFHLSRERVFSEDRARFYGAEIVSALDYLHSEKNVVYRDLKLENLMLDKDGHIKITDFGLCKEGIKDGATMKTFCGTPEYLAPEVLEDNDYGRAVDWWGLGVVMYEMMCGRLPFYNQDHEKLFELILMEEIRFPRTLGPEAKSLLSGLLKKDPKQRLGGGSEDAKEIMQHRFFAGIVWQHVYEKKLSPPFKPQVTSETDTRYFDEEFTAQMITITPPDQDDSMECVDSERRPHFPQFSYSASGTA", "experiment": "Activity of PKBalpha at 10 uM", "procedure,_shortened": "as §3"}, "HT-29 [17]": {"test_system": "HT-29", "experiment": "Cell cycle arrest in HT29 cells by accumulation at S phase at 50 uM after 3 hrs", "assay_type": "functional, Homo sapiens", "procedure,_shortened": "as §2"}, "[18]": {"target": "CDK9/cyclin T1 (Homo sapiens) (UniProt O60563+P50750)", "experiment": "Activity of CDK9/Cyclin T1 at 10 uM", "assay_type": "protein-complex assay"}, "[19]": {"target": "Tyrosine-protein kinase ABL1 (Homo sapiens) (UniProt P00519)", "sequence (P00519 whole entry)": "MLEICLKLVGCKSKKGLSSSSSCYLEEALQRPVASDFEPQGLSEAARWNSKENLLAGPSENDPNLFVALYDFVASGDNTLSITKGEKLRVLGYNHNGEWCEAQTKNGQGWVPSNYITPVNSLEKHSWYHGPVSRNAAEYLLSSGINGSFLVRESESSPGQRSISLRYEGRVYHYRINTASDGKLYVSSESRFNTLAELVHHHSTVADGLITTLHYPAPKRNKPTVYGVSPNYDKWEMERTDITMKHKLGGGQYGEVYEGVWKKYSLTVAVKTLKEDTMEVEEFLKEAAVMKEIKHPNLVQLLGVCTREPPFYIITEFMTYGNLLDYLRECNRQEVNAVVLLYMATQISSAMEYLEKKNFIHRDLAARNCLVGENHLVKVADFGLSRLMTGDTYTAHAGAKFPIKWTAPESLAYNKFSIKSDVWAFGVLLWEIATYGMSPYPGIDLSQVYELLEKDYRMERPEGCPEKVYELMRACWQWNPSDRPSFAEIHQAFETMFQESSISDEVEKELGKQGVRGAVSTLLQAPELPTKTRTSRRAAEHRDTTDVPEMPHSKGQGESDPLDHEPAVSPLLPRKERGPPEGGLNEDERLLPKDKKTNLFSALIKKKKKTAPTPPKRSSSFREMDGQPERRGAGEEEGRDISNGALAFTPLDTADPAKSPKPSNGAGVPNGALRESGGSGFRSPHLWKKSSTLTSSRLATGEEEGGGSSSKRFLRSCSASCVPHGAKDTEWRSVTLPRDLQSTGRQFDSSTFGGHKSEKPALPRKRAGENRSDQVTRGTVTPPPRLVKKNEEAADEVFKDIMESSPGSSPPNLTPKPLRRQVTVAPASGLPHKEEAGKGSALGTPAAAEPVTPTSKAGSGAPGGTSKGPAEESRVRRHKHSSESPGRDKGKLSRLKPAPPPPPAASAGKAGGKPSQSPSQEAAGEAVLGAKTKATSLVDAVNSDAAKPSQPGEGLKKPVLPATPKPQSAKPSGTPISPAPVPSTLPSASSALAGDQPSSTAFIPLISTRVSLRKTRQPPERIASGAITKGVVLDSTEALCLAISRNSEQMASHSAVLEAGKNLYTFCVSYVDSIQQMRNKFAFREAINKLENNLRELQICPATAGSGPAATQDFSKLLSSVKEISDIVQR", "experiment": "Activity of c-ABL at 10 uM", "procedure,_shortened": "as §3"}, "MCF7 [20]": {"test_system": "MCF7", "experiment": "Increase in p21 WAF1 expression level in MCF7 cells at 50 uM after 24 hrs", "assay_type": "functional, cell-based", "conditions": "Homo sapiens", "procedure,_shortened": "as §1"}, "[21]": {"target": "Cyclin-dependent kinase 2/cyclin E (Homo sapiens) (UniProt P24864+P24941+O96020)", "experiment": "Activity of CDK2/Cyclin E at 10 uM", "assay_type": "protein-complex assay"}, "MCF7 [22]": {"test_system": "MCF7", "experiment": "Decrease in pRb phosphorylation in MCF7 cells after 24 hrs at 50 uM", "assay_type": "functional, cell-based", "conditions": "Homo sapiens", "procedure,_shortened": "as §1"}, "[23]": {"target": "Mitogen-activated protein kinase 14 (Homo sapiens) (UniProt Q16539)", "sequence (Q16539 whole entry)": "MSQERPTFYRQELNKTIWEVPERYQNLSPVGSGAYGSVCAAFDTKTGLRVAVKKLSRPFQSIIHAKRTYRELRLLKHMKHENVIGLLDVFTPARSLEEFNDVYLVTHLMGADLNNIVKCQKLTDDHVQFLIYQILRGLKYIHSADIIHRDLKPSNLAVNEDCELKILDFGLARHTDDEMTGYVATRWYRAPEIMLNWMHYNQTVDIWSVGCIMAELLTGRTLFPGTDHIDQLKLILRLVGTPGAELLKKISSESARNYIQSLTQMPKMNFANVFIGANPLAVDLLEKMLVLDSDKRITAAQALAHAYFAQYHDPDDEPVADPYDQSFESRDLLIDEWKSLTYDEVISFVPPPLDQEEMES", "experiment": "Activity of SAPK2-alpha at 10 uM", "procedure,_shortened": "as §3"}, "HT-29 [24]": {"test_system": "HT-29", "experiment": "Inhibition of EpCAM mRNA synthesis in HT29 cells measured as number of copies per 10^6 cells by RT PCR at 50 uM after 3 hrs", "assay_type": "functional, Homo sapiens", "procedure,_shortened": "(§5)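 HT-29 cells (5 × 10⁶) treated for 3, 6 or 12 h; total RNA extracted with TRI reagent, 3 µg reverse transcribed with random primers and M-MLV RT (42 °C, 60 min). Absolute transcript copies quantified by TaqMan real-time PCR, 50 cycles, against diluted gene-specific amplicon standards (30–1 000 000 copies); duplicate PCR per sample; values are means of four determinations ± SD.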"}, "HT-29 [25]": {"test_system": "HT-29", "experiment": "Inhibition of GAPDH mRNA synthesis in HT29 cells measured as number of copies per 10^6 cells by RT PCR at 50 uM after 3 hrs", "assay_type": "functional, Homo sapiens", "procedure,_shortened": "as §5"}, "HT-29 [26]": {"test_system": "HT-29", "experiment": "Cell cycle arrest in HT29 cells by accumulation at S phase at 50 uM after 6 hrs", "assay_type": "functional, Homo sapiens", "procedure,_shortened": "as §2"}, "[27]": {"target": "Cyclin-dependent kinase 7/ cyclin H (Homo sapiens, UniProt P50613)", "sequence (P51946 whole entry)": "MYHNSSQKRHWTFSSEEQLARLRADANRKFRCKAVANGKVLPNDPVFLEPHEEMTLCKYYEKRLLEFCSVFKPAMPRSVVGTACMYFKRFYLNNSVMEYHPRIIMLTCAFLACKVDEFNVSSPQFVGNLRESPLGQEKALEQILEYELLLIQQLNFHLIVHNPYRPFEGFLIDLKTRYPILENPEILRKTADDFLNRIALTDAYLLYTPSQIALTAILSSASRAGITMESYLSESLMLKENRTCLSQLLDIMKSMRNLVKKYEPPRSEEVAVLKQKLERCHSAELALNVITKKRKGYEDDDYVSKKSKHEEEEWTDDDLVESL", "sequence (P50613 whole entry)": "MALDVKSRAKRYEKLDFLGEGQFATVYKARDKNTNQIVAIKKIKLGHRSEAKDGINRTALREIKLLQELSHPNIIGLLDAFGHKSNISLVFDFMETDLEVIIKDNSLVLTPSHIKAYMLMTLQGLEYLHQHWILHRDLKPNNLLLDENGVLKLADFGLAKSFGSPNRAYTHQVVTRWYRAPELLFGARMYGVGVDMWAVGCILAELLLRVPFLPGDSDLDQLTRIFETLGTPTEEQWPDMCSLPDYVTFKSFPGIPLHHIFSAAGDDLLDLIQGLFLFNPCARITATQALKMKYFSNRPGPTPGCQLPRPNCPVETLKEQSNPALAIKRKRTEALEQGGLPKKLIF", "experiment": "Inhibition of CDK7/Cyclin H in presence of 100 uM ATP", "assay_type": "protein-complex assay"}}, "note": "Active and inactive are the calls of the source. The calls are words filed in the database; no cut-off is given here.", "data": [{"smiles": "Nc1n[nH]c(N)c1/N=N/c1ccc(O)cc1", "values": [{"measurement": "Ki", "setting": "[1]", "result": 13.3, "unit": "µM"}, {"measurement": "IC50", "setting": "[2]", "result": 3.5, "unit": "µM"}, {"measurement": "Activity", "setting": "MCF7 [3]", "result": "Active"}, {"measurement": "Activity", "setting": "HT-29 [4]", "result": 35.9, "unit": "%"}, {"measurement": "IC50", "setting": "[5]", "result": 69, "unit": "µM"}, {"measurement": "Activity", "setting": "HT-29 [6]", "result": 12005}, {"measurement": "residual activity", "setting": "[7]", "result": 51, "unit": "%"}, {"measurement": "Activity", "setting": "HOS", "result": 22, "unit": "%"}, {"measurement": "IC50", "setting": "[8]", "result": 20, "unit": "µM"}, {"measurement": "residual activity", "setting": "[9]", "result": 81, "unit": "%"}, {"measurement": "Activity", "setting": "MCF7 (Homo sapiens)", "result": "Active"}, {"measurement": "Activity", "setting": "MCF7 [10]", "result": "Active"}, {"measurement": "IC50", "setting": "[11]", "result": 13.5, "unit": "µM"}, {"measurement": "Activity", "setting": "MCF7 [12]", "result": 20, "unit": "%"}, {"measurement": "Activity", "setting": "HT-29 [13]", "result": 27.2, "unit": "%"}, {"measurement": "Activity", "setting": "HT-29 [14]", "result": 11.4, "unit": "%"}, {"measurement": "Activity", "setting": "HT-29 [15]", "result": 9.9, "unit": "%"}, {"measurement": "residual activity", "setting": "[16]", "result": 100, "unit": "%"}, {"measurement": "Activity", "setting": "HT-29 [17]", "result": 55.7, "unit": "%"}, {"measurement": "residual activity", "setting": "[18]", "result": 6.9, "unit": "%"}, {"measurement": "residual activity", "setting": "[19]", "result": 84, "unit": "%"}, {"measurement": "Activity", "setting": "MCF7 [20]", "result": "Active"}, {"measurement": "residual activity", "setting": "[21]", "result": 31, "unit": "%"}, {"measurement": "Activity", "setting": "MCF7 [22]", "result": "Active"}, {"measurement": "residual activity", "setting": "[23]", "result": 82, "unit": "%"}, {"measurement": "Activity", "setting": "HT-29 [24]", "result": 6047138}, {"measurement": "Activity", "setting": "HT-29 [25]", "result": 3342533}, {"measurement": "Activity", "setting": "HT-29 [26]", "result": 54.2, "unit": "%"}, {"measurement": "IC50", "setting": "[27]", "result": 26, "unit": "µM"}]}]}
